Data as given in ChEMBL document CHEMBL1125276 (J Med Chem, 1991).

Tests used:
[1] = test system: L1210; experiment: Tested for the inhibition of L1210 cell proliferation.; format: functional, cell-based; conditions: Mus musculus
Summary of the method: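 L1210 cells were grown in RPMI 1640 with 10% FCS, 2 mM L-glutamine and 10 mM HEPES (pH 7.4). Exponential-phase cells (10^5 cells/mL) were exposed for 24 h to 5 drug concentrations in triplicate, then pulsed 3 h with 0.5 µCi/mL [3H]thymidine. Cells were harvested onto filters and counted. IC50 is 50% inhibition of incorporation versus untreated cells, given as the mean of 2–5 independent experiments.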

[2] = test system: P388; experiment: Long-term survivors (LTS) for 60 days at optimal dose of 1.00 mg/kg for antitumor activity against P388 leukemia cells in 12 mice.; format: functional, Mus musculus
[3] = test system: P388; experiment: Compound was tested for T/C range at optimal dose of 1.00 mg/kg for antitumor activity against P388 leukemia cells in mice; value ranges from 234-302; format: functional, Mus musculus
[4] = molecular target: Tubulin; experiment: The compound tested for the inhibition of tubulin polymerization.; format: functional
Summary of the method: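 Tubulin was partially purified from dog brain by polymerization/depolymerization cycles and used at 0.5 mg/mL. Compounds were added in DMSO (10 µL per 500 µL reaction) at 10^-6 to 10^-9 M, with DMSO-only controls. Polymerization was followed by turbidity at 350 nm. Rates from two separate experiments were plotted against concentration, and IC50 was read graphically.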

[5] = test system: P388; experiment: Compound was tested for T/C range at optimal dose of 0.15 mg/kg for antitumor activity against P388 leukemia cells in mice; value ranges from 168-600; format: functional, Mus musculus
[6] = test system: P388; experiment: Long-term survivors (LTS) for 60 days at optimal dose of 0.15 mg/kg for antitumor activity against P388 leukemia cells in 25 mice.; format: functional, Mus musculus
[7] = test system: P388; experiment: Long-term survivors (LTS) for 60 days at optimal dose of 1.00 mg/kg for antitumor activity against P388 leukemia cells in 6 mice.; format: functional, Mus musculus
[8] = test system: P388; experiment: Compound was tested for T/C range at optimal dose of 1.00 mg/kg for antitumor activity against P388 leukemia cells in mice.; format: functional, Mus musculus
[9] = test system: P388; experiment: Compound was tested for T/C range at optimal dose of 3.0 mg/kg for antitumor activity against P388 leukemia cells in mice.; format: functional, Mus musculus
[10] = test system: P388; experiment: Long-term survivors (LTS) for 60 days at optimal dose of 3.0 mg/kg for antitumor activity against P388 leukemia cells in 6 mice.; format: functional, Mus musculus
[11] = test system: P388; experiment: Long-term survivors (LTS) for 60 days at optimal dose of 1.00 mg/kg for antitumor activity against P388 leukemia cells in 5 mice.; format: functional, Mus musculus
[12] = test system: P388; experiment: Compound was tested for T/C range at optimal dose of 20.0 mg/kg for antitumor activity against P388 leukemia cells in mice.; format: functional, Mus musculus
[13] = test system: P388; experiment: Long-term survivors (LTS) for 60 days at optimal dose of 20.0 mg/kg for antitumor activity against P388 leukemia cells in 5 mice; format: functional, Mus musculus
[14] = test system: P388; experiment: Compound was tested for T/C range at optimal dose of 40.0 mg/kg for antitumor activity against P388 leukemia cells in mice.; format: functional, Mus musculus
[15] = test system: P388; experiment: Long-term survivors (LTS) for 60 days at optimal dose of 40.0 mg/kg for antitumor activity against P388 leukemia cells in 6 mice.; format: functional, Mus musculus

SMILES: C=CCC(NC(=O)[C@@]1(O)[C@H](O)[C@]2(CC)C=CCN3CC[C@@]4(c5cc([C@@]6(C(=O)OC)C[C@@H]7CN(CCc8c6[nH]c6ccccc86)C[C@](O)(CC)C7)c(OC)cc5N(C)[C@@H]14)[C@@H]32)P(=O)(OCC)OCC (some centres undefined)
- IC50 [1]: 3.7 nM
- LTS [2]: 2
- T/C [3]: 234%
- IC50 [4]: 300 nM

SMILES: CCOP(=O)(OCC)[C@@H](NC(=O)[C@@]1(O)[C@H](O)[C@]2(CC)C=CCN3CC[C@@]4(c5cc([C@@]6(C(=O)OC)C[C@@H]7CN(CCc8c6[nH]c6ccccc86)C[C@](O)(CC)C7)c(OC)cc5N(C)[C@@H]14)[C@@H]32)C(C)C
- IC50 [1]: 0.43 nM
- T/C [5]: 168%
- LTS [6]: 8
- IC50 [4]: 400 nM

SMILES: CCOP(=O)(OCC)[C@@H](C)NC(=O)[C@@]1(O)[C@H](O)[C@]2(CC)C=CCN3CC[C@@]4(c5cc([C@@]6(C(=O)OC)C[C@@H]7CN(CCc8c6[nH]c6ccccc86)C[C@](O)(CC)C7)c(OC)cc5N(C)[C@@H]14)[C@@H]32
- IC50 [1]: 37 nM
- LTS [7]: 0
- T/C [8]: 145%
- IC50 [4]: 80 nM

SMILES: CCOP(=O)(OCC)[C@H](NC(=O)[C@@]1(O)[C@H](O)[C@]2(CC)C=CCN3CC[C@@]4(c5cc([C@@]6(C(=O)OC)C[C@@H]7CN(CCc8c6[nH]c6ccccc86)C[C@](O)(CC)C7)c(OC)cc5N(C)[C@@H]14)[C@@H]32)C(C)C
- IC50 [1]: 10.9 nM
- T/C [9]: 135%
- LTS [10]: 0
- IC50 [4]: 800 nM

SMILES: C=CC[C@H](NC(=O)[C@@]1(O)[C@H](O)[C@]2(CC)C=CCN3CC[C@@]4(c5cc([C@@]6(C(=O)OC)C[C@@H]7CN(CCc8c6[nH]c6ccccc86)C[C@](O)(CC)C7)c(OC)cc5N(C)[C@@H]14)[C@@H]32)P(=O)(OCC)OCC
- IC50 [1]: 1.29 nM
- LTS [11]: 0
- T/C [8]: 294%

SMILES: CCOP(=O)(OCC)[C@@H](Cc1ccccc1)NC(=O)[C@@]1(O)[C@H](O)[C@]2(CC)C=CCN3CC[C@@]4(c5cc([C@@]6(C(=O)OC)C[C@@H]7CN(CCc8c6[nH]c6ccccc86)C[C@](O)(CC)C7)c(OC)cc5N(C)[C@@H]14)[C@@H]32
- IC50 [1]: 14.3 nM
- T/C [12]: 261%
- LTS [13]: 1

SMILES: CCOP(=O)(OCC)[C@H](Cc1c[nH]c2ccccc12)NC(=O)[C@@]1(O)[C@H](O)[C@]2(CC)C=CCN3CC[C@@]4(c5cc([C@@]6(C(=O)OC)C[C@@H]7CN(CCc8c6[nH]c6ccccc86)C[C@](O)(CC)C7)c(OC)cc5N(C)[C@@H]14)[C@@H]32
- IC50 [1]: 64.7 nM
- T/C [14]: 188%
- LTS [15]: 0
- IC50 [4]: 100 nM

SMILES: CCOP(=O)(CNC(=O)[C@@]1(O)[C@H](O)[C@]2(CC)C=CCN3CC[C@@]4(c5cc([C@@]6(C(=O)OC)C[C@@H]7CN(CCc8c6[nH]c6ccccc86)C[C@](O)(CC)C7)c(OC)cc5N(C)[C@@H]14)[C@@H]32)OCC
- IC50 [1]: 17.8 nM
- T/C [9]: 230%
- LTS [10]: 1
- IC50 [4]: 300 nM

SMILES: CCOP(=O)(OCC)[C@@H](Cc1c[nH]c2ccccc12)NC(=O)[C@@]1(O)[C@H](O)[C@]2(CC)C=CCN3CC[C@@]4(c5cc([C@@]6(C(=O)OC)C[C@@H]7CN(CCc8c6[nH]c6ccccc86)C[C@](O)(CC)C7)c(OC)cc5N(C)[C@@H]14)[C@@H]32
- IC50 [1]: 36.7 nM
- T/C [14]: 197%
- LTS [15]: 0
- IC50 [4]: 100 nM
